Experimental data published in ChEMBL document CHEMBL3407460, “Synthesis of novel thiazole-based 8,9-dihydro-7H-pyrimido[4,5-b][1,4]diazepines as potential antitumor and antifungal agents” (2015).

Columns and labels:
Assay type in all cases: functional
CCRF-CEM = experiment: Antitumor activity against human CCRF-CEM cells after 48 hrs by Sulforhodamine B assay
In short: (§1)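 NCI 60-cell-line screen. Secondary five-dose test at 100, 10, 1.0, 0.1 and 0.01 µM with continuous drug exposure for 48 h. Cell growth was estimated by sulforhodamine B protein staining. […] LC50 was also reported.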

HL-60(TB) = experiment: Antitumor activity against human HL-60(TB) cells after 48 hrs by Sulforhodamine B assay; conditions: HL-60, 48 h; in short: as §1
[1] = Antitumor activity against human MOLT4 cells after 48 hrs by Sulforhodamine B assay; conditions: MOLT-4, 48 h; in short: as §1
[2] = Antitumor activity against human RPMI8226 cells after 48 hrs by Sulforhodamine B assay; conditions: RPMI-8226, 48 h; in short: as §1
SR = experiment: Antitumor activity against human SR cells after 48 hrs by Sulforhodamine B assay; in short: as §1
HOP-62 = experiment: Antitumor activity against human HOP62 cells after 48 hrs by Sulforhodamine B assay; conditions: HOP-62, 48 h; in short: as §1
[3] = Antitumor activity against human HOP92 cells after 48 hrs by Sulforhodamine B assay; conditions: HOP-92, 48 h; in short: as §1
NCI-H226 = experiment: Antitumor activity against human NCI-H226 cells after 48 hrs by Sulforhodamine B assay; conditions: NCI-H226, 48 h; in short: as §1
NCI-H23 = experiment: Antitumor activity against human NCI-H23 cells after 48 hrs by Sulforhodamine B assay; conditions: NCI-H23, 48 h; in short: as §1
NCI-H460 = experiment: Antitumor activity against human NCI-H460 cells after 48 hrs by Sulforhodamine B assay; conditions: NCI-H460, 48 h; in short: as §1
NCI-H522 = experiment: Antitumor activity against human NCI-H522 cells after 48 hrs by Sulforhodamine B assay; conditions: NCI-H522, 48 h; in short: as §1
[4] = Antitumor activity against human COLO205 cells after 48 hrs by Sulforhodamine B assay; conditions: COLO 205, 48 h; in short: as §1
[5] = Antitumor activity against human HCC2998 cells after 48 hrs by Sulforhodamine B assay; conditions: HCC 2998, 48 h; in short: as §1
[6] = Antitumor activity against human HCT116 cells after 48 hrs by Sulforhodamine B assay; conditions: HCT-116, 48 h; in short: as §1
[7] = Antitumor activity against human HCT15 cells after 48 hrs by Sulforhodamine B assay; conditions: HCT-15, 48 h; in short: as §1
KM12 = experiment: Antitumor activity against human KM12 cells after 48 hrs by Sulforhodamine B assay; conditions: KM12, 48 h; in short: as §1
SF-268 = experiment: Antitumor activity against human SF268 cells after 48 hrs by Sulforhodamine B assay; conditions: SF-268, 48 h; in short: as §1
[8] = Antitumor activity against human SF295 cells after 48 hrs by Sulforhodamine B assay; conditions: SF-295, 48 h; in short: as §1
SNB-19 = experiment: Antitumor activity against human SNB19 cells after 48 hrs by Sulforhodamine B assay; conditions: SNB-19, 48 h; in short: as §1
SNB-75 = experiment: Antitumor activity against human SNB75 cells after 48 hrs by Sulforhodamine B assay; conditions: SNB-75, 48 h; in short: as §1
M14 = experiment: Antitumor activity against human M14 cells after 48 hrs by Sulforhodamine B assay; conditions: M14, 48 h; in short: as §1
MDA-MB-435 = experiment: Antitumor activity against human MDA-MB-435 cells after 48 hrs by Sulforhodamine B assay; conditions: MDA-MB-435, 48 h; in short: as §1
SK-MEL-2 = experiment: Antitumor activity against human SK-MEL-2 cells after 48 hrs by Sulforhodamine B assay; conditions: SK-MEL-2, 48 h; in short: as §1
SK-MEL-28 = experiment: Antitumor activity against human SK-MEL-28 cells after 48 hrs by Sulforhodamine B assay; conditions: SK-MEL-28, 48 h; in short: as §1
SK-MEL-5 = experiment: Antitumor activity against human SK-MEL-5 cells after 48 hrs by Sulforhodamine B assay; conditions: SK-MEL-5, 48 h; in short: as §1
[9] = Antitumor activity against human UACC257 cells after 48 hrs by Sulforhodamine B assay; conditions: UACC-257, 48 h; in short: as §1
[10] = Antitumor activity against human UACC62 cells after 48 hrs by Sulforhodamine B assay; conditions: UACC-62, 48 h; in short: as §1
IGROV-1 = experiment: Antitumor activity against human IGROV1 cells after 48 hrs by Sulforhodamine B assay; conditions: IGROV-1, 48 h; in short: as §1
[11] = Antitumor activity against human OVCAR5 cells after 48 hrs by Sulforhodamine B assay; conditions: OVCAR-5, 48 h; in short: as §1
[12] = Antitumor activity against human NCI-ADR-RES cells after 48 hrs by Sulforhodamine B assay; in short: as §1
[13] = Antitumor activity against human SKOV3 cells after 48 hrs by Sulforhodamine B assay; conditions: SK-OV-3, 48 h; in short: as §1
[14] = Antitumor activity against human PC3 cells after 48 hrs by Sulforhodamine B assay; conditions: PC-3, 48 h; in short: as §1
DU-145 = experiment: Antitumor activity against human DU145 cells after 48 hrs by Sulforhodamine B assay; conditions: DU-145, 48 h; in short: as §1
MCF7 = experiment: Antitumor activity against human MCF7 cells after 48 hrs by Sulforhodamine B assay; conditions: MCF7, 48 h; in short: as §1
MDA-MB-231 = experiment: Antitumor activity against human MDA-MB-231 cells after 48 hrs by Sulforhodamine B assay; conditions: MDA-MB-231, 48 h; in short: as §1
[15] = Antitumor activity against human Hs 578T cells after 48 hrs by Sulforhodamine B assay; in short: as §1
[16] = Antitumor activity against human BT549 cells after 48 hrs by Sulforhodamine B assay; conditions: BT-549, 48 h; in short: as §1
T47D = experiment: Antitumor activity against human T47D cells after 48 hrs by Sulforhodamine B assay; in short: as §1
MDA-MB-468 = experiment: Antitumor activity against human MDA-MB-468 cells after 48 hrs by Sulforhodamine B assay; conditions: MDA-MB-468, 48 h; in short: as §1
[17] = read-out: LC50 (the source's name)

Cc1ccc(C2=Nc3c(N)ncnc3NC(c3sc(Cl)nc3Cl)C2)cc1 (stereo not drawn)
GI50 (CCRF-CEM): 3.21 µM
CC50 (CCRF-CEM; [17]): > 100 µM
GI50 (HL-60(TB)): 2.04 µM
CC50 (HL-60(TB); [17]): > 100 µM
GI50 [1]: 4.06 µM
LC50 [1]: > 100 µM
GI50 [2]: 4.99 µM
LC50 (concentration causing 50% net cell kill) [2]: > 100 µM
GI50 (SR): 2.25 µM
CC50 (SR; [17]): 76.7 µM
GI50 (HOP-62): 3.72 µM
LC50 (concentration giving 50% net cell kill) (HOP-62): 48.9 µM
GI50 [3]: 3.72 µM
CC50 [3, 17]: 45.4 µM
GI50 (NCI-H226): 13.7 µM
CC50 (NCI-H226; [17]): 90.3 µM
GI50 (NCI-H23): 8.23 µM
LC50 (NCI-H23): 58.7 µM
GI50 (NCI-H460): 4.06 µM
LC50 (NCI-H460): 49.4 µM
GI50 (NCI-H522): 4.05 µM
CC50 (NCI-H522; [17]): 42.1 µM
GI50 [4]: 4.18 µM
CC50 [4, 17]: 42.1 µM
GI50 [5]: 10.3 µM
CC50 [5, 17]: 46.8 µM
GI50 [6]: 3.7 µM
CC50 [6, 17]: 37.3 µM
GI50 [7]: 3.05 µM
CC50 [7, 17]: 50.1 µM
GI50 (KM12): 3.8 µM
CC50 (KM12; [17]): 40.4 µM
GI50 (SF-268): 5.68 µM
CC50 (SF-268; [17]): 67.3 µM
GI50 [8]: 3.06 µM
CC50 [8, 17]: 36.4 µM
GI50 (SNB-19): 5.51 µM
LC50 (SNB-19): 47.2 µM
GI50 (SNB-75): 1.63 µM
LC50 (concentration killing 50% of cells) (SNB-75): 38.1 µM
GI50 (M14): 2.64 µM
CC50 (M14; [17]): 35.6 µM
GI50 (MDA-MB-435): 1.47 µM
CC50 (MDA-MB-435; [17]): 39 µM
GI50 (SK-MEL-2): 2.98 µM
LC50 (SK-MEL-2): 35.6 µM
GI50 (SK-MEL-28): 4.26 µM
LC50 (SK-MEL-28): 42.8 µM
GI50 (SK-MEL-5): 3.69 µM
CC50 (SK-MEL-5; [17]): 37.3 µM
GI50 [9]: 6.76 µM
CC50 [9, 17]: 48.6 µM
GI50 [10]: 3.05 µM
LC50 [10]: 37.2 µM
GI50 (IGROV-1): 7.08 µM
CC50 (IGROV-1; [17]): 63.2 µM
GI50 [11]: 10.2 µM
LC50 [11]: 46.8 µM
GI50 [12]: 3.13 µM
CC50 [12, 17]: 58.5 µM
GI50 [13]: 3.6 µM
CC50 [13, 17]: 43 µM
GI50 [14]: 5.89 µM
CC50 [14, 17]: 73.1 µM
GI50 (DU-145): 11.2 µM
CC50 (DU-145; [17]): 52.4 µM
GI50 (MCF7): 3.56 µM
CC50 (MCF7; [17]): 97.6 µM
GI50 (MDA-MB-231): 3.86 µM
LC50 (concentration killing 50% of cells) (MDA-MB-231): 42.1 µM
GI50 [15]: 2.44 µM
CC50 [15, 17]: > 100 µM
GI50 [16]: 3.93 µM
CC50 [16, 17]: 40.6 µM
GI50 (T47D): 3.35 µM
CC50 (T47D; [17]): > 100 µM
GI50 (MDA-MB-468): 2.12 µM
LC50 (MDA-MB-468): 41.6 µM
